Experimental data as given in ChEMBL document CHEMBL1136994, “Substitution of arginine with proline and proline derivatives in melanocyte-stimulating hormones leads to selectivity for human melanocortin 4 receptor” (J Med Chem, 2009).
pEC50, pIC50: −log10 of the molar value.

Assays:
[1] = molecular target: T1, Melanocortin receptor 4 (Homo sapiens, UniProt P32245); format: functional, cell-based, HEK293
[2] = molecular target: T2, Melanocortin receptor 5 (Homo sapiens, UniProt P33032); assay: Displacement of [125I][Nle4,Dphe7]-alpha-MSH from human MC5R expressed in HEK293 cells at 10 uM; format: cell-based
T2 sequence (P33032 whole entry): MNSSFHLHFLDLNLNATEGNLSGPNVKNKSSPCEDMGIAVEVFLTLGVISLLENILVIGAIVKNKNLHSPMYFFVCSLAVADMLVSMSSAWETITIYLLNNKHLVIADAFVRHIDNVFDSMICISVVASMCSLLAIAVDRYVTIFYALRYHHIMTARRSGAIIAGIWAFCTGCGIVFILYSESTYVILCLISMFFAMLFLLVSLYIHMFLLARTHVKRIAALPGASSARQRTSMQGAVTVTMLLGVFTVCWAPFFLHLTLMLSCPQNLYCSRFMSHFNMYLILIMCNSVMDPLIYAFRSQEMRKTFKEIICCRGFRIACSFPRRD

[3] = molecular target: T3, Melanocyte-stimulating hormone receptor (Homo sapiens, UniProt Q01726); format: functional, cell-based, HEK293
T3 sequence (Q01726 whole entry): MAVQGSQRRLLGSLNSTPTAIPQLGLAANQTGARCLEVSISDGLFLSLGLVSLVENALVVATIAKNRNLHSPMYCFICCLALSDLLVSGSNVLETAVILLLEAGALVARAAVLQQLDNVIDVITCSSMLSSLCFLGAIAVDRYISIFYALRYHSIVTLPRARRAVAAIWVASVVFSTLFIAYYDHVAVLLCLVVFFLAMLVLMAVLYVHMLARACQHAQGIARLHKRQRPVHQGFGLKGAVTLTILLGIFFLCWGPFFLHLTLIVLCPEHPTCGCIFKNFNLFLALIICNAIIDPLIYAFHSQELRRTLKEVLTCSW

[4] = molecular target: T4, Melanocortin receptor 3 (Homo sapiens, UniProt P41968); assay: Displacement of [125I][Nle4,Dphe7]-alpha-MSH from human MC3R expressed in HEK293 cells at 10 uM; format: cell-based
T4 sequence (P41968 whole entry): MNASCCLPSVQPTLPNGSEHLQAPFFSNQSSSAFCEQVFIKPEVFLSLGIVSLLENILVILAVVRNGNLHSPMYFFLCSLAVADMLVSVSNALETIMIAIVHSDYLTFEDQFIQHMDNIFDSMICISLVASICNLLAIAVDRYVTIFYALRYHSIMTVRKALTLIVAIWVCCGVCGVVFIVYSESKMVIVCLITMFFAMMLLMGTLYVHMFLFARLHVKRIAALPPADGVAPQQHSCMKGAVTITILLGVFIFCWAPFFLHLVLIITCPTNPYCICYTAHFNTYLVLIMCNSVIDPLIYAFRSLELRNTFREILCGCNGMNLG

[5] = molecular target: T1, Melanocortin receptor 4; assay: biochemical; format: cell-based, HEK293
[6] = molecular target: T3, Melanocyte-stimulating hormone receptor; assay: biochemical; format: cell-based, HEK293
[7] = molecular target: T4, Melanocortin receptor 3; assay: biochemical; format: cell-based, HEK293
[8] = molecular target: T4, Melanocortin receptor 3; format: functional, cell-based, HEK293
[9] = molecular target: T2, Melanocortin receptor 5; format: functional, cell-based, HEK293
[10] = molecular target: T1, Melanocortin receptor 4; assay: Displacement of [125I][Nle4,Dphe7]-alpha-MSH from human MC4R expressed in HEK293 cells at 10 uM; format: cell-based
Procedure, shortened: (§1)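 Stably transfected HEK293 cells for each hMCR were seeded 48 h ahead at 100 000 cells/well. Buffer was MEM with 25 mM HEPES pH 7.4, 0.2% BSA, 1 mM 1,10-phenanthroline, leupeptin and bacitracin. […] After washing, cells were lysed in NaOH/Triton and counted by γ counter. Binding was scored at 10^-5 M.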

[11] = molecular target: T3, Melanocyte-stimulating hormone receptor; assay: Displacement of [125I][Nle4,Dphe7]-alpha-MSH from human MC1R expressed in HEK293 cells at 10 uM; format: cell-based
Procedure, shortened: as §1

[12] = molecular target: T2, Melanocortin receptor 5; assay: biochemical; format: cell-based, HEK293

T1 sequence (P32245 whole entry): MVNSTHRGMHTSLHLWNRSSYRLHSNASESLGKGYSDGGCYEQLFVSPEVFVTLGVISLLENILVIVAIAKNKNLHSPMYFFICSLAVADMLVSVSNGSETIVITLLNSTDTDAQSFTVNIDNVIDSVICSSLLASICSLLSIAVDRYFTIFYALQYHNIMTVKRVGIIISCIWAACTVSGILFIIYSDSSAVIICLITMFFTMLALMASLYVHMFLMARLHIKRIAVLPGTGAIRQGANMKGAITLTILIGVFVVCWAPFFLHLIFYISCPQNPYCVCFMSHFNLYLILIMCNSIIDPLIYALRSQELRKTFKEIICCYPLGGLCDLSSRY

| Structure (SMILES) | pEC50 [1] | IC50 [2] | pEC50 [3] | IC50 [4] | pIC50 [5] | pIC50 [6] | other results |
| --- | --- | --- | --- | --- | --- | --- | --- |
| CCCC[C@H](NC(=O)[C@@H](NC(=O)[C@H](Cc1ccc(O)cc1)NC(C)=O)C(C)C)C(=O)NCC(=O)N[C@@H](Cc1cnc[nH]1)C(=O)N[C@H](Cc1ccccc1)C(=O)N1CCC[C@H]1C(=O)N[C@@H](Cc1c[nH]c2ccccc12)C(=O)N[C@@H](CC(=O)O)C(=O)N[C@@H](CCCNC(=N)N)C(=O)N[C@@H](Cc1ccccc1)C(=O)NCC(N)=O | 6.68 | Not Active | 6.92 | Not Active | 6.57 | 6.72 | – |
| CCCC[C@H](NC(C)=O)C(=O)N[C@H]1CC(=O)NCCCC[C@@H](C(N)=O)NC(=O)[C@H](Cc2c[nH]c3ccccc23)NC(=O)[C@@H]2CCCN2C(=O)[C@@H](Cc2ccccc2)NC(=O)[C@H](Cc2cnc[nH]2)NC1=O | – | – | < 6.00 | – | – | < 5.32 | – |
| CCCC[C@H](NC(C)=O)C(=O)N[C@H]1CC(=O)NCCCC[C@@H](C(N)=O)NC(=O)[C@H](Cc2c[nH]c3ccccc23)NC(=O)[C@H](CCCN=C(N)N)NC(=O)[C@@H](Cc2ccccc2)NC(=O)[C@@H]2C[C@H](N=C(N)N)CN2C1=O | 7.39 | – | 5.57 | – | 8.24 | – | pIC50 [7]: 8.55; pEC50 [8]: 5.60; pEC50 [9]: 7.68 |
| CCCC[C@H](NC(=O)[C@@H](NC(=O)[C@H](Cc1ccc(O)cc1)NC(C)=O)C(C)C)C(=O)NCC(=O)N[C@@H](Cc1cnc[nH]1)C(=O)N[C@H](Cc1ccccc1)C(=O)N1C[C@@H](NC(=N)N)C[C@H]1C(=O)N[C@@H](Cc1c[nH]c2ccccc12)C(=O)N[C@@H](CC(=O)O)C(=O)N[C@@H](CCCNC(=N)N)C(=O)N[C@@H](Cc1ccccc1)C(=O)NCC(N)=O | – | Not Active | < 5.30 | Not Active | – | 6.00 | IC50 [10]: Not Active |
| CCCC[C@H](NC(=O)[C@@H](NC(=O)[C@H](Cc1ccc(O)cc1)NC(C)=O)C(C)C)C(=O)NCC(=O)N[C@@H](Cc1cnc[nH]1)C(=O)N[C@H](Cc1ccccc1)C(=O)N1C[C@H](NC(=N)N)C[C@H]1C(=O)N[C@@H](Cc1c[nH]c2ccccc12)C(=O)N[C@@H](CC(=O)O)C(=O)N[C@@H](CCCNC(=N)N)C(=O)N[C@@H](Cc1ccccc1)C(=O)NCC(N)=O | – | Not Active | 5.85 | Not Active | – | 6.08 | IC50 [10]: Not Active |
| CCCC[C@H](NC(C)=O)C(=O)N[C@H]1CC(=O)NCCCC[C@@H](C(N)=O)NC(=O)[C@H](Cc2c[nH]c3ccccc23)NC(=O)[C@@H]2C[C@H](N=C(N)N)CN2C(=O)[C@@H](Cc2ccc3ccccc3c2)NC(=O)[C@H](Cc2cnc[nH]2)NC1=O | – | – | – | – | – | < 5.52 | – |
| CCCC[C@H](NC(C)=O)C(=O)N[C@H]1CC(=O)NCCCC[C@@H](C(N)=O)NC(=O)[C@H](Cc2c[nH]c3ccccc23)NC(=O)[C@@H]2C[C@H](NC(=N)N)CN2C(=O)[C@@H](Cc2ccccc2)NC(=O)[C@H](Cc2cnc[nH]2)NC1=O | – | – | – | – | – | – | IC50 [11]: Not Active |
| CCCC[C@H](NC(C)=O)C(=O)N[C@H]1CC(=O)NCCCC[C@@H](C(N)=O)NC(=O)[C@H](Cc2c[nH]c3ccccc23)NC(=O)[C@H](CCCN=C(N)N)NC(=O)[C@@H](Cc2ccccc2)NC(=O)[C@@H]2C[C@@H](N=C(N)N)CN2C1=O | 5.46 | – | 6.09 | – | 9.22 | 8.57 | pIC50 [7]: 9.00; pEC50 [8]: 7.85; pEC50 [9]: 8.80; pIC50 [12]: 8.60 |
| CCCC[C@H](NC(C)=O)C(=O)N[C@H]1CC(=O)NCCCC[C@@H](C(N)=O)NC(=O)[C@H](Cc2c[nH]c3ccccc23)NC(=O)[C@@H]2C[C@@H](NC(=N)N)CN2C(=O)[C@@H](Cc2ccc3ccccc3c2)NC(=O)[C@H](Cc2cnc[nH]2)NC1=O | – | – | 4.72 | – | – | 6.40 | – |
| CCCC[C@H](NC(C)=O)C(=O)N[C@H]1CC(=O)NCCCC[C@@H](C(N)=O)NC(=O)[C@H](Cc2c[nH]c3ccccc23)NC(=O)[C@@H]2CCCN2C(=O)[C@@H](Cc2ccc3ccccc3c2)NC(=O)[C@H](Cc2cnc[nH]2)NC1=O | – | – | 6.80 | – | – | 6.22 | – |
